# Test system: not listed separately
# Experiment: Selectivity index, ratio of CC50 for human […] cells to EC50 for HIV1 3B infected in human C8166 cells
# Type: toxicity, cell-based
# Conditions: read-out: Ratio CC50/IC50
# How it was run: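 SI was calculated as CC50/EC50. CC50 came from the 72 h MTT assay on uninfected C8166 cells. EC50 came from the 3-day syncytium-count assay in C8166 cells infected with HIV-1 IIIB at MOI 0.02. Both values are means of three experiments.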
row,Structure (SMILES),selectivity ratio
1,Cc1c(CC2CCCCC2)nc(SCc2ccccc2)[nH]c1=O,48
2,Cc1c(CC2CCCCC2)nc(SCC(C)C)[nH]c1=O,34
3,CC(C)c1c(CC2CCCCC2)nc(SCC(=O)c2ccccc2)[nH]c1=O,3.62e+06
4,COc1ccc(C(=O)CSc2nc(CC3CCCCC3)c(C)c(=O)[nH]2)cc1,396
5,CC(C)c1c(CC2CCCCC2)nc(SCc2ccccc2)[nH]c1=O,2.54e+06
6,CC(C)c1c(Cc2ccccc2)nc(SCC(=O)c2ccccc2)[nH]c1=O,> 37700
7,CCc1c(CC2CCCCC2)nc(SCc2ccccc2)[nH]c1=O,776
8,CCc1c(CC2CCCCC2)nc(SCC(=O)c2ccc(OC)cc2)[nH]c1=O,516000
9,CCc1c(CC2CCCCC2)nc(SCC(C)C)[nH]c1=O,691
10,Cc1c(CC2CCCCC2)nc(SCC(=O)c2ccccc2)[nH]c1=O,2150
11,CCc1c(Cc2ccccc2)nc(SCC(=O)c2ccc(OC)cc2)[nH]c1=O,> 10500
12,Cc1cn([C@H]2C[C@H](N=[N+]=[N-])[C@@H](CO)O2)c(=O)[nH]c1=O [ZIDOVUDINE],444000
13,CCc1c(CC2CCCCC2)nc(SCC(=O)c2ccccc2)[nH]c1=O,6.32e+06
14,CCc1c(Cc2ccccc2)nc(SCC(=O)c2ccccc2)[nH]c1=O,> 6850
15,CC(C)CSc1nc(CC2CCCCC2)c(C(C)C)c(=O)[nH]1,1710
16,COc1ccc(C(=O)CSc2nc(Cc3ccccc3)c(C(C)C)c(=O)[nH]2)cc1,> 3390
17,CC(C)c1c(CC2CCCCC2)nc(SCC(=O)c2ccccc2O)[nH]c1=O,117000
18,Cc1ccnc2c1NC(=O)c1cccnc1N2C1CC1 [NEVIRAPINE],> 15200
19,COc1ccc(C(=O)CSc2nc(CC3CCCCC3)c(C(C)C)c(=O)[nH]2)cc1,1.39e+06

# Test system: Human immunodeficiency virus 1
# Experiment: Antiviral activity against HIV1 3B infected in human PBMC assessed as protection against virus-induced cytopathogenicity after 3 days
# Type: functional, organism-based
# Conditions: Human immunodeficiency virus 1, 3B, 72 h
row,Structure (SMILES),EC50
1,CC(C)c1c(CC2CCCCC2)nc(SCC(=O)c2ccccc2)[nH]c1=O,31 nM

# Test system: Human immunodeficiency virus 1
# Experiment: Antiviral activity against HIV1 3B infected in human A17 cells assessed as protection against virus-induced cytopathogenicity after 3 days
# Type: functional, organism-based
# Conditions: Human immunodeficiency virus 1, 3B, A17, 72 h
row,Structure (SMILES),EC50
1,CC(C)c1c(CC2CCCCC2)nc(SCC(=O)c2ccccc2)[nH]c1=O,46 nM

# From ChEMBL document CHEMBL1641481, “Synthesis and biological evaluation of novel dihydro-aryl/alkylsulfanyl-cyclohexylmethyl-oxopyrimidines (S-DACOs) as high active anti-HIV agents” (Bioorg Med Chem Lett, 2011)
